Data set [1] can be described thus: AUC at steady state in human at 100 mg, po qd for 7 days by LC/MS/MS analysis. It counts as ADME, organism-based. Set-up: dosed compound name Lixivaptan. Particulars: plasma. In a few lines:
(§1)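 Phase 1 human study with lixivaptan 100 mg orally once daily and blood taken on the final day. Parent and two abundant metabolites were quantified in plasma with a validated LC-MS/MS assay.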

A short description of data set [2]: AUC(0 to t) in female Sprague-Dawley rat plasma at 10 mg/kg, po administered as single dose via gavage by LC-MS/MS analysis. In kind it is ADME, organism-based. Set-up: dose 10 mg/kg, dosed compound name [14C]lixivaptan, route oral. A digest of the protocol: (§2)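 Jugular-cannulated Sprague-Dawley rats (5/gender) were fasted 18 h and gavaged once with 10 mg/kg [14C]lixivaptan suspended in water/pluronic F68. K2EDTA blood was taken at 0.25–168 h, with donor blood replaced from 1 h on. Total radioactivity was read by LSC (ng-equiv/ml) and parent by validated LC-MS/MS. Noncompartmental Cmax, log-linear kel and trapezoidal AUC followed.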

A short description of data set [3]: AUC(0 to t) in male beagle dog plasma at 10 mg/kg, po administered as single dose by LC-MS/MS analysis. It counts as ADME, organism-based, Canis lupus familiaris. Set-up: dose 10 mg/kg, dosed compound name [14C]lixivaptan, route oral. A digest of the protocol: (§3)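 Four male beagles were fasted 18 h and gavaged once with 10 mg/kg (2 ml/kg) [14C]lixivaptan as a 5.0 mg/ml water/pluronic F68 suspension. Jugular K2EDTA blood was sampled from 0.25 to 168 h. Plasma total radioactivity was counted by LSC as ng-equiv/ml and lixivaptan by validated LC-MS/MS. Noncompartmental Cmax, t1/2 and trapezoidal AUC were derived.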

Data set [4] in a line: AUC(0 to t) in male Sprague-Dawley rat plasma at 10 mg/kg, po administered as single dose via gavage by LC-MS/MS analysis. In kind it is ADME, organism-based. Set-up: dose 10 mg/kg, dosed compound name [14C]lixivaptan, route oral. A digest of the protocol:
as §2

The nature of data set [5]: Cmax in male Sprague-Dawley rat plasma at 10 mg/kg, po administered as single dose via gavage by LC-MS/MS analysis. In kind it is ADME, organism-based. Set-up: dose 10 mg/kg, dosed compound name [14C]lixivaptan, route oral. In a few lines:
as §2

Data set [6] in a line: Half life in male Sprague-Dawley rat plasma at 10 mg/kg, po administered as single dose via gavage by LC-MS/MS analysis. It counts as ADME, organism-based. Set-up: dose 10 mg/kg, dosed compound name [14C]lixivaptan, route oral. In a few lines:
(§4)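 Jugular-vein cannulated SD rats (5/gender) given gavage [14C]drug 10 mg/kg in pluronic F68/water; K2EDTA blood 0.25-168 h with donor blood replacement. Parent by validated LC-MS/MS, radioactivity by LSC; Tmax observed; t1/2 = 0.693/kel by terminal log-linear regression.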

A short description of data set [7]: Half life in female Sprague-Dawley rat plasma at 10 mg/kg, po administered as single dose via gavage by LC-MS/MS analysis. It counts as ADME, organism-based. Set-up: dose 10 mg/kg, dosed compound name [14C]lixivaptan, route oral. In a few lines:
as §4

Data set [8] is described as follows: Tmax in male beagle dog plasma at 10 mg/kg, po administered as single dose by LC-MS/MS analysis. Set-up: dose 10 mg/kg, dosed compound name [14C]lixivaptan, route oral. It counts as ADME, organism-based, Canis lupus familiaris. A digest of the protocol: (§5)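 Male beagles given 10 mg/kg [14C]drug oral suspension; jugular K2EDTA blood at 0.25-168 h. Parent by validated LC-MS/MS, total radioactivity by LSC; Tmax observed; t1/2 = 0.693/kel from terminal log-linear regression.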

Data set [9] in a line: Tmax in male Sprague-Dawley rat plasma at 10 mg/kg, po administered as single dose via gavage by LC-MS/MS analysis. Set-up: dose 10 mg/kg, dosed compound name [14C]lixivaptan, route oral. It counts as ADME, organism-based. A digest of the protocol: as §4
Data set [10] is described as follows: Half life in human plasma at 100 mg, po administered as single dose by LC-MS/MS analysis. It counts as ADME, organism-based. Set-up: dosed compound name [14C]lixivaptan. In a few lines: (§6)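 Single oral 100 mg [14C]drug to healthy male volunteers; plasma at 0.25-144 h. Parent by validated LC-MS/MS, total radioactivity by LSC as ng-equiv/ml; Tmax from observed data; t1/2 = 0.693/kel from log-linear terminal regression.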

Data set [11] in a line: AUC(0 to infinity) in human plasma at 100 mg, po administered as single dose by LC-MS/MS analysis. Set-up: dose 100 mg, route oral, time infinity, dosed compound name [14C]lixivaptan. It counts as ADME, organism-based. A digest of the protocol:
(§7)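 Fasted healthy males took one oral 100 mg (200 µCi) [14C]lixivaptan dose. Plasma was drawn from predose to 144 h. Total radioactivity was measured by LSC and converted to ng-equiv/ml via the dose specific activity; lixivaptan by validated LC-MS/MS. Noncompartmental analysis: Cmax observed; kel by log-linear regression; AUC0-t by linear trapezoid; extrapolation as Cest/kel.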

Data set [12] is described as follows: Cmax in male beagle dog plasma at 10 mg/kg, po administered as single dose by LC-MS/MS analysis. Set-up: dose 10 mg/kg, dosed compound name [14C]lixivaptan, route oral. In kind it is ADME, organism-based, Canis lupus familiaris. In a few lines:
as §3

Data set [13] can be described thus: Cmax in human plasma at 100 mg, po administered as single dose by LC-MS/MS analysis. In kind it is ADME, organism-based. Set-up: dose 100 mg, route oral, dosed compound name [14C]lixivaptan. A digest of the protocol:
as §7

A short description of data set [14]: Half life in male beagle dog plasma at 10 mg/kg, po administered as single dose by LC-MS/MS analysis. Set-up: dose 10 mg/kg, dosed compound name [14C]lixivaptan, route oral. It counts as ADME, organism-based, Canis lupus familiaris. A digest of the protocol:
as §5

Data set [15] in a line: Tmax in human plasma at 100 mg, po administered as single dose by LC-MS/MS analysis. It counts as ADME, organism-based. Set-up: dosed compound name [14C]lixivaptan. A digest of the protocol: as §6
Data set [16] in a line: AUC(0 to infinity) in male beagle dog plasma at 10 mg/kg, po administered as single dose by LC-MS/MS analysis. In kind it is ADME, organism-based, Canis lupus familiaris. Set-up: time infinity, dose 10 mg/kg, dosed compound name [14C]lixivaptan, route oral. In a few lines: as §3
Data set [17] can be described thus: AUC(0 to infinity) in male Sprague-Dawley rat plasma at 10 mg/kg, po administered as single dose via gavage by LC-MS/MS analysis. In kind it is ADME, organism-based. Set-up: time infinity, dose 10 mg/kg, dosed compound name [14C]lixivaptan, route oral. In a few lines: as §2
Data set [18] in a line: AUC(0 to t) in human plasma at 100 mg, po administered as single dose by LC-MS/MS analysis. In kind it is ADME, organism-based. Set-up: dosed compound name [14C]lixivaptan. In a few lines:
as §7

A short description of data set [19]: AUC(0 to infinity) in female Sprague-Dawley rat plasma at 10 mg/kg, po administered as single dose via gavage by LC-MS/MS analysis. It counts as ADME, organism-based. Set-up: time infinity, dose 10 mg/kg, dosed compound name [14C]lixivaptan, route oral. A digest of the protocol: as §2
Data set [20] is described as follows: Tmax in female Sprague-Dawley rat plasma at 10 mg/kg, po administered as single dose via gavage by LC-MS/MS analysis. Set-up: dose 10 mg/kg, dosed compound name [14C]lixivaptan, route oral. It counts as ADME, organism-based. A digest of the protocol: as §4
Data set [21] is described as follows: Cmax in female Sprague-Dawley rat plasma at 10 mg/kg, po administered as single dose. In kind it is ADME, organism-based. Set-up: dose 10 mg/kg, dosed compound name [14C]lixivaptan, route oral. A digest of the protocol:
as §2

In data set [22] the test system is Homo sapiens. Description: Drug concentration at steady state in human at 100 mg, po qd for 7 days by LC/MS/MS analysis. It counts as ADME, organism-based. Set-up: dosed compound name Lixivaptan. Particulars: in vivo, 168 h. In a few lines:
as §1

For `Cc1ccc(F)cc1C(=O)Nc1ccc(C(=O)N2Cc3cccn3Cc3ccccc32)c(Cl)c1` [LIXIVAPTAN], in data set [1], the AUC (in general, the area under the concentration-time curve, a measure of exposure) at 168 h came to 2960 ng·h/mL. Besides, the AUC(0-t) (usually exposure summed from dosing to a finite time, without extrapolation to infinity) in data set [2] was found to be 1530 ng·h/mL; in [3], 4700 ng·h/mL; in data set [4] it was 140 ng·h/mL; in data set [18], 1540 ng·h/mL. For the same compound, the Cmax (in general, the maximum level reached in the sampled fluid or tissue) in data set [5] came out at 91 ng/mL; in data set [12], 759 ng/mL; in data set [13] it was 437 ng/mL; in [21], 338 ng/mL. In addition, the half-life (as a rule, the time in which the quantity being followed falls by half) in data set [6] was 1.3 h; in data set [7], 4.2 h; in data set [10] it was 9.77 h; in data set [14] it was 8.8 h. In addition, the time to peak (Tmax) (in general, the time at which the peak concentration occurs) in data set [8] amounted to 0.8 h; in data set [9] it was 0.8 h; in data set [15], 0.7 h; in data set [20], 0.8 h. For the same compound, the AUC(0-inf) – broadly, total exposure, with the tail of the curve extrapolated – in data set [11] is 1570 ng·h/mL; in data set [16] it was 4870 ng·h/mL; in [17] it was 219 ng·h/mL; in data set [19] it was 1890 ng·h/mL. Moreover, the Css in data set [22] is 514 ng/mL.

Source of the values: ChEMBL document CHEMBL3525987, “Assessment of exposure of metabolites in preclinical species and humans at steady state from the single-dose radiolabeled absorption, distribution, metabolism, and excretion studies: a case study” (Drug Metab Dispos, 2012).
